In ChEMBL document CHEMBL1127368, “Selective kappa-opioid agonists: synthesis and structure-activity relationships of piperidines incorporating on oxo-containing acyl group” (J Med Chem, 1994):

How the values were obtained:
Mus musculus [1] = test: Tested for in vivo antinociceptive activity in mouse abdominal constriction assay; format: functional; settings: Abdomen
Method in brief: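 Mice of 20-35 g. Abdominal constriction induced with phenyl-p-benzoquinone. Ten animals per dose. ED50 with 95% confidence intervals obtained by regression analysis.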

Mus musculus [2] = test: Tested for in vivo antinociceptive activity in mouse tail-flick assay; format: functional
Method in brief: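 Tail-flick antinociception in mice of 20-35 g. Ten animals per dose. ED50 with 95% confidence intervals obtained by probit analysis.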

[3] = target: Kappa-type opioid receptor (Mus musculus, UniProt P33534); test: Evaluated for the binding affinity at kappa receptor
Kappa-type opioid receptor, sequence (P33534 whole entry): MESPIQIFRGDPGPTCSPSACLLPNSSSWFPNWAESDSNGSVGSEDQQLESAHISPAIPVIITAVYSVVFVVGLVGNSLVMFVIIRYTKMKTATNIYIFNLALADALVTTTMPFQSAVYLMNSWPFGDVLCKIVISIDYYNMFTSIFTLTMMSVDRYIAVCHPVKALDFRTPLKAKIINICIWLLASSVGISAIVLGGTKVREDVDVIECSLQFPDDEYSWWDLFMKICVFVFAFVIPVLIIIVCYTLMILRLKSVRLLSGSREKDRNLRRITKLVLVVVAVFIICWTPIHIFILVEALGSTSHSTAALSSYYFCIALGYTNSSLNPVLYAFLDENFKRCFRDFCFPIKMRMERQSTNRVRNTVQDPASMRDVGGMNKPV

Mus musculus [4] = test: Tested for in vivo locomotor impairment/sedation in mouse rotarod test; format: functional
Method in brief: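 Locomotor impairment/sedation measured on a rotarod in mice of 20-35 g. Ten animals per dose. ED50 with 95% confidence intervals obtained by regression analysis.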

Rattus norvegicus [5] = test: Tested for in vivo antinociceptive activity in rat abdominal constriction; format: functional; settings: Abdomen
Method in brief: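 Male SD rats, 180-350 g. Abdominal constriction induced with phenyl-p-benzoquinone. Ten animals per dose. ED50 with 95% confidence intervals obtained by probit analysis.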

Rattus norvegicus [6] = test: Tested for in vivo locomotor impairment/sedation in rat rotarod; format: functional
Method in brief: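 Male SD rats, 180-350 g. Trained in six 5-min sessions over 2 days. Rotarod accelerated from 3 to 30 rpm across five sessions. Ten animals per dose. ED50 with 95% confidence intervals obtained by regression analysis.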

Mu-type opioid receptor = Mu-type opioid receptor (Mus musculus, UniProt P42866); test: Evaluated for the binding affinity at mu receptor
Mu-type opioid receptor, sequence (P42866 whole entry): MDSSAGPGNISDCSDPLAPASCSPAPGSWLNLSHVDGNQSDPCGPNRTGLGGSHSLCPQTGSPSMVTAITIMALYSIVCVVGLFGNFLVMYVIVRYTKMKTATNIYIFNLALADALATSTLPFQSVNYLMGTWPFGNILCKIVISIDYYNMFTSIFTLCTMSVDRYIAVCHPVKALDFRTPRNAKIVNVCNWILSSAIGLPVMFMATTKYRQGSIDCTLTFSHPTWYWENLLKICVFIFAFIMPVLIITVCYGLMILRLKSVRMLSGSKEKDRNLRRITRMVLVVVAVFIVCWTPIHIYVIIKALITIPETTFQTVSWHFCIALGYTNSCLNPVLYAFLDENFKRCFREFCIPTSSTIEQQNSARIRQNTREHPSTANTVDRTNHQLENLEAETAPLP

[7] = target: Delta-type opioid receptor (Mus musculus, UniProt P32300); test: Evaluated for the binding affinity at delta receptor
Delta-type opioid receptor, sequence (P32300 whole entry): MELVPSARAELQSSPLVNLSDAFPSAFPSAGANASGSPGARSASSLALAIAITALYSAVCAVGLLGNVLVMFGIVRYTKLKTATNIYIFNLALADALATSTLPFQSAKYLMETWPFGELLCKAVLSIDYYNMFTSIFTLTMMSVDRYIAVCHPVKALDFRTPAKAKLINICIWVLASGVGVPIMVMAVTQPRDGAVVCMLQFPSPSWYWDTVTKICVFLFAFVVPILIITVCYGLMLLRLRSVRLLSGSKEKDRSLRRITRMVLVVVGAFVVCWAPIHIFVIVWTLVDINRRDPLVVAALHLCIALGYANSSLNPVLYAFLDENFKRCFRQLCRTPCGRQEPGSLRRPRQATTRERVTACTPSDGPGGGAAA

[8] = target: Sigma non-opioid intracellular receptor 1 (Mus musculus, UniProt O55242); test: Evaluated for the binding affinity at sigma receptor
Sigma non-opioid intracellular receptor 1, sequence (O55242 whole entry): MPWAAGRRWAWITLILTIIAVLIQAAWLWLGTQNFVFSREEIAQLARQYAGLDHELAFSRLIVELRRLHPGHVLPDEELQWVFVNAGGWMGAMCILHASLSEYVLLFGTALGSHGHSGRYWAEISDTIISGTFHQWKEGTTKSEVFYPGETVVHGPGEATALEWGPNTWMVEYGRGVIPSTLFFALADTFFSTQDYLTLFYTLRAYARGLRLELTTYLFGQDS

Rattus norvegicus [9] = test: Tested for in vivo antinociceptive activity in rat abdominal constriction assay; settings: Abdomen

Row | Compound | ED50 (Mus musculus [1]) [µmol/kg] | ED50 (Mus musculus [2]) [µmol/kg] | Ki [3] [nM] | ED50 (Mus musculus [4]) [µmol/kg] | ED50 (Rattus norvegicus [5]) [µmol/kg] | ED50 (Rattus norvegicus [6]) [µmol/kg] | Ki (Mu-type opioid receptor) [nM] | Ki [7] [nM] | Ki [8] [nM] | ED50 (Rattus norvegicus [9]) [µmol/kg]
1 | O=C1CCCc2cc(CC(=O)N3CCCC[C@H]3CN3CCCC3)ccc21 | 0.35 | 0.59 | 7.6 | – | – | – | – | – | – | –
2 | CC(C)N(C)C[C@@H]1CCCCN1C(=O)Cc1ccc2c(c1)CCCC2=O | 0.22 | 1.2 | 4.07 | 1.02 | – | – | – | – | – | –
3 | CN(C[C@@H]1CCCCN1C(=O)Cc1ccc2c(c1)CCCC2=O)C1CC1 | 0.4 | 7.85 | 52.1 | 13.7 | – | – | – | – | – | –
4 | C#CCN(C)C[C@@H]1CCCCN1C(=O)Cc1ccc2c(c1)CCCC2=O | 0.16 | 5.11 | 6.24 | 4.12 | – | – | – | – | – | –
5 | O=C(Cc1ccc(C(F)(F)F)cc1)N1CCCC[C@H]1CN1CCCC1 | 0.1 | 0.32 | 0.64 | 0.28 | 0.11 | 0.35 | – | – | – | –
6 | O=C(Cc1ccc2c(c1)CCCC2)N1CCCC[C@H]1CN1CCCC1 | 0.57 | 2.67 | 0.81 | – | – | – | – | – | – | –
7 | CN(C[C@@H]1CCCCN1C(=O)Cc1ccc2c(c1)CCCC2=O)C1CCC1 | 0.34 | 1.45 | 34.8 | 3.32 | – | – | – | – | – | –
8 | CCN(C)C[C@@H]1CCCCN1C(=O)Cc1ccc2c(c1)CCCC2=O | 0.18 | 1.77 | 10.3 | 2.3 | – | – | – | – | – | –
9 | CN(CC1CC1)C[C@@H]1CCCCN1C(=O)Cc1ccc2c(c1)CCCC2=O | 1.36 | 16.5 | 30.4 | 16.6 | – | – | – | – | – | –
10 | CN(C[C@@H]1CCCCN1C(=O)Cc1ccc2c(c1)CCCC2=O)C1CCCC1 | 0.55 | 6.34 | 20 | 10 | – | – | – | – | – | –
11 | CCN(CC)C[C@@H]1CCCCN1C(=O)Cc1ccc2c(c1)CCCC2=O | 1.2 | 12.6 | 80.3 | 23.7 | – | – | – | – | – | –
12 | CN(C[C@@H]1CCCCN1C(=O)Cc1ccc2c(c1)CCCC2=O)C(C)(C)C | – | > 30 | > 100 | – | – | – | – | – | – | –
13 | O=C1CCCc2sc(CC(=O)N3CCCC[C@H]3CN3CCCC3)cc21 | 1.41 | 13.5 | 6.54 | – | – | – | – | – | – | –
14 | O=C1CCCCc2cc(CC(=O)N3CCCC[C@H]3CN3CCCC3)ccc21 | > 1.5 | > 3 | 5.44 | – | – | – | – | – | – | –
15 | O=C1CCCc2ccc(CC(=O)N3CCCC[C@H]3CN3CCCC3)cc21 | ~1 | > 3 | 5.61 | – | – | – | – | – | – | –
16 | C=CCN(C)C[C@@H]1CCCCN1C(=O)Cc1ccc2c(c1)CCCC2=O | 0.37 | 3.42 | 19.2 | 8.66 | – | – | – | – | – | –
17 | CN(C)C[C@@H]1CCCCN1C(=O)Cc1ccc2c(c1)CCCC2=O | 0.47 | 2.15 | 47 | 5.1 | 0.73 | 26.5 | 6790 | > 100 | 1210 | –
18 | O=C1CCc2cc(CC(=O)N3CCCC[C@H]3CN3CCCC3)ccc21 | > 1.5 | > 30 | 7.93 | – | – | – | – | – | – | –
19 | CCCN(C)C[C@@H]1CCCCN1C(=O)Cc1ccc2c(c1)CCCC2=O | 0.62 | 6.81 | 22.2 | 7.99 | – | – | – | – | – | –
20 | CN1CC[C@]23c4c5ccc(O)c4O[C@H]2[C@@H](O)C=C[C@H]3[C@H]1C5 [MORPHINE] | 1.34 | 9.8 | – | – | – | – | – | – | – | 0.86
